Measurements of several laboratories.
Lines come from different studies, so protocols differ.
Target: Serine/threonine-protein kinase 24 (STK24, Homo sapiens, UniProt Q9Y6E0)

COc1cc(Nc2cnc(C#N)c(O[C@H](C)CN(C)C)n2)ncc1-c1cnn(C)c1  remaining activity (enzyme activity, inhibitor, radiometric; 1 µM): 89%
O=C(Nc1ccc(Oc2ccc(F)cc2)cc1)N1CCc2ncccc2[C@H]1c1ccc(F)cc1  remaining binding (cell-free assay, competition with immobilised ligand; 1 µM): 93%
Cc1ccc(NC(=O)c2ccc(C)c(C(F)(F)F)c2)cc1C#Cc1nn(C2CCC(O)CC2)c2ncnc(N)c12 (stereo not shown)  remaining signal (cell-free assay; 10 µM): 114%
Nc1ncnc2occ(-c3ccc(NC(=O)Nc4cc(C(F)(F)F)ccc4F)cc3)c12  remaining signal (cell-free assay, inhibitor; 20 µM): 4%
O=C(O)c1cc(-c2ccc(C3CCNCC3)cc2)c2ccc(-c3ccc(C(F)(F)F)cc3)cc2c1  remaining binding (cell-free assay, competition with immobilised ligand; 1 µM): 100%
CNC(=O)c1cc(Oc2ccc(NC(=O)Nc3ccc(Cl)c(C(F)(F)F)c3)cc2)ccn1  inhibition (enzyme activity, inhibitor; 10 µM): -46%
O=C1CCc2cc(Nc3cc(OC4CCOCC4)c([N+](=O)[O-])cc3Cl)ccc2N1  remaining binding (cell-free assay, competition with immobilised ligand; 1 µM): 97%
Cn1c2c(c3ccc(Cl)c(Cl)c31)C(C#N)C1(CCOCC1)NC2=O (stereo not shown)  ΔTm (thermal stability, DSF; 10 µM): -0.3 °C
CCN1CCN(Cc2ccc(NC(=O)c3ccc(C)c(Oc4ccnc5[nH]ccc45)c3)cc2C(F)(F)F)CC1  inhibition (target engagement in cells, inhibitor, chemoproteomics; Huh-7; 1 µM): -56%
Cc1ccc(Nc2nccc(N(C)c3ccc4c(C)n(C)nc4c3)n2)cc1S(N)(=O)=O  inhibition (enzyme activity, inhibitor; 10 µM): -24%
Cn1c2c(c3ccc(Cl)c(Cl)c31)C(C#N)C(C)(C)NC2=O (stereo not shown)  ΔTm (thermal stability, DSF; 10 µM): 0.6 °C
O=C(Nc1cnn(-c2csc(C(=O)NC3COC3)c2)c1)Nc1c(F)cccc1Cl  remaining activity (enzyme activity, inhibitor; 5 µM): 81.6%
O=C1NC(=O)c2cc(Nc3ccc(F)cc3)c(Nc3ccc(F)cc3)cc21  remaining signal (cell-free assay; 0.5 µM): 93.7%
Cn1cncc1C1=CN(c2ncnc3[nH]cnc23)CCS1  inhibition (enzyme activity, inhibitor, radiometric; 2 µM): -15.6%
COc1ccc2c(O[C@@H]3C[C@H]4C(=O)N[C@]5(C(=O)O)CC5/C=C\CCCCC[C@H](NC(=O)OC5CCCC5)C(=O)N4C3)cc(-c3csc(NC(=O)C(C)C)n3)nc2c1C (stereo partly shown)  remaining binding (cell-free assay, competition with immobilised ligand; 1 µM): 100%
CN(c1nccc(-c2cnn3ncccc23)n1)C1CC1  remaining signal (cell-free assay; 1 µM): 100%
Cn1c2c(Cl)c(Cl)ccc2c2cn[nH]c(=O)c21  ΔTm (thermal stability, DSF; 10 µM): 0.7 °C
COc1cc(-c2cc(-c3ccc(N4CCNCC4)cc3)cnc2C)cc(OC)c1OC  inhibition (enzyme activity, inhibitor; 1 µM): 4%
COc1cc2ncnc(Nc3ccc(Oc4ccccc4)cc3C)c2cc1OC  inhibition (enzyme activity, inhibitor; 1 µM): 9%
O=C1Nc2ccc(Cl)cc2C1=Cc1cc(Cl)c(O)c(Cl)c1  remaining signal (cell-free assay; 0.5 µM): 104%
COc1cccc2c(NCc3ccccc3)nc(-n3c(N)nc4ccccc43)nc12  inhibition (target engagement in cells, inhibitor, chemoproteomics; 20 mM): -9.9%
CCN1CCN(Cc2ccc(NC(=O)c3ccc(C)c(/C=C/c4cnc5[nH]ccc5c4OC)c3)cc2C(F)(F)F)CC1  inhibition (target engagement in cells, inhibitor, chemoproteomics; A-375; 50 nM): -17%
Cc1cnc(NC2CCOCC2)nc1-n1cnc(C(=O)NC(CN)c2cc(F)cc(Cl)c2)c1 (stereo not shown)  remaining activity (enzyme activity, inhibitor, radiometric; 1 µM): 32%
O=C(Nc1cccnn1)N1CCC(=Cc2cccc(Oc3ccc(C(F)(F)F)cn3)c2)CC1  remaining binding (cell-free assay, competition with immobilised ligand; 1 µM): 100%
Cn1c2c(Cl)c(Cl)ccc2c2cc[nH]c(=O)c21  ΔTm (thermal stability, DSF; 10 µM): 1.3 °C
COc1ccc2c(c1)O[C@H](c1ccc(OC)c(OC)c1)C[C@@H]2NC(=O)C1(c2ccc3c(c2)OC(F)(F)O3)CC1  remaining binding (cell-free assay, competition with immobilised ligand; 1 µM): 92%
CC(C)(C)c1nc2c(s1)c1nc(N)ncc1c1ccc(NS(=O)(=O)c3c(F)cccc3F)c(F)c12  remaining activity (enzyme activity, inhibitor, radiometric; 1 µM): 28%
N#CCCc1ccc2c(c1)-c1[nH]c3ccc([N+](=O)[O-])cc3c1CC(=O)N2  remaining signal (cell-free assay; 0.5 µM): 57.7%
Cn1c2c(c3ccc(Cl)c(Cl)c31)C(C#N)C1(CCN(C(=O)OC(C)(C)C)CC1)NC2=O (racemic)  ΔTm (thermal stability, DSF; 10 µM): 0 °C
Oc1cccc(-c2nc(N3CCOCC3)c3oc4ncccc4c3n2)c1  remaining signal (cell-free assay; 0.5 µM): 100%
O=C(O)[C@@H]1[C@@H](Cn2nnc3ccccc3c2=O)CC[C@H]1C(=O)c1ccc(OCCC2CCOCC2)cc1  remaining binding (cell-free assay, competition with immobilised ligand; 1 µM): 99%
c1ccc(CNc2nc(N3CCOc4ccccc43)nc3c2CCCC3)cc1  inhibition (target engagement in cells, inhibitor, chemoproteomics; 20 mM): -7%
CCOCCn1cc(C(=O)Nc2ccc(-n3nc(-c4cccnc4)cc3C(F)(F)F)cn2)ccc1=O  remaining binding (cell-free assay, competition with immobilised ligand; 1 µM): 100%
Cc1ccc(C(=O)Nc2ccc(CN3CCN(C)CC3)c(C(F)(F)F)c2)cc1C#Cc1cnc2cccnn12  remaining activity (enzyme activity, inhibitor; 23.5 nM): 88%
